Assay [1] deals with Mus musculus. As to the kind of experiment: Antiinflammatory activity in CD1 mouse ear dermatitis model assessed as inhibition of Croton oil-induced ear edema at 0.10 umol administered topically per cm'2 of ear measured after induction of dermatitis relative to untreated control. Format: functional. The procedure, abridged:
(§1)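 Male CD-1 mice (28–32 g), anesthetized with ketamine 145 mg/kg i.p.; right ear (about 1 cm2) given 80 μg croton oil in 15 μL acetone, with test substance co-applied in acetone; left ear left untreated. Controls received irritant only. 6 mm punches taken from both ears; edema = weight difference treated minus untreated; % inhibition vs controls. ID50 by graphic interpolation of log dose–effect curves; ANOVA with Dunnett's test.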

The test system of assay [2] is Mus musculus. As to the kind of experiment: Antiinflammatory activity in CD1 mouse ear dermatitis model assessed as inhibition of Croton oil-induced ear edema at 0.30 umol administered topically per cm'2 of ear measured after induction of dermatitis relative to untreated control. The class given is functional. The gist of the method:
as §1

Assay [3] relates to Mus musculus. Nature of the assay: Antiinflammatory activity in CD1 mouse ear dermatitis model assessed as inhibition of Croton oil-induced ear edema at 1 umol administered topically per cm'2 of ear measured after induction of dermatitis relative to untreated control. The class given is functional. The gist of the method:
as §1

For assay [4], the system named is Mus musculus. As to the kind of experiment: Antiinflammatory activity in CD1 mouse ear dermatitis model assessed as inhibition of Croton oil-induced ear edema administered topically per cm'2 of ear measured after induction of dermatitis relative to untreated control. The class given is functional.
The target in assay [5] is T1, Inhibitor of nuclear factor kappa-B kinase subunit beta (Homo sapiens) (UniProt O14920).
T1 sequence (whole entry): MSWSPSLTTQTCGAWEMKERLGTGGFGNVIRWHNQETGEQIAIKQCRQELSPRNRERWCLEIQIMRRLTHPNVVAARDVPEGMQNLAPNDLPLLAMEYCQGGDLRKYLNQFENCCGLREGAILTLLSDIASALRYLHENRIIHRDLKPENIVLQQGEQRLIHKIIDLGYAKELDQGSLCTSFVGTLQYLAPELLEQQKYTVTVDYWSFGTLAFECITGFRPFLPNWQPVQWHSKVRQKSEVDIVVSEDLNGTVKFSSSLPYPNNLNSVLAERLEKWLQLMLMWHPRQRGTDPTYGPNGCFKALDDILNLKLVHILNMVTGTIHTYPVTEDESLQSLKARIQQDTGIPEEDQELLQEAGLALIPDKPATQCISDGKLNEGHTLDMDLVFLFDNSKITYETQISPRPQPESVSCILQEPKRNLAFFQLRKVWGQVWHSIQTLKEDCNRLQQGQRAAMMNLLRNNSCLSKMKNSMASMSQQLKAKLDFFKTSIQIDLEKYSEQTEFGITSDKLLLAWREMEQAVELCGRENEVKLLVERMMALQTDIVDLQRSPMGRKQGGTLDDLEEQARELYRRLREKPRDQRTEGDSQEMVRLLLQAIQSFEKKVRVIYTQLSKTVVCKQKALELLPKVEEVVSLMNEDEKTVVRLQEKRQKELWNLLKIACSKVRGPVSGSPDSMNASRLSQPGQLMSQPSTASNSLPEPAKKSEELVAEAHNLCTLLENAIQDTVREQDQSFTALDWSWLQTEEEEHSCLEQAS
As to the kind of experiment: Inhibition of human IKK2 assessed as reduction in substrate phosphorylation at 10 uM by ELISA.

In assay [6] the target is T2, Peroxisome proliferator-activated receptor alpha (Homo sapiens) (UniProt Q07869).
T2 sequence (whole entry): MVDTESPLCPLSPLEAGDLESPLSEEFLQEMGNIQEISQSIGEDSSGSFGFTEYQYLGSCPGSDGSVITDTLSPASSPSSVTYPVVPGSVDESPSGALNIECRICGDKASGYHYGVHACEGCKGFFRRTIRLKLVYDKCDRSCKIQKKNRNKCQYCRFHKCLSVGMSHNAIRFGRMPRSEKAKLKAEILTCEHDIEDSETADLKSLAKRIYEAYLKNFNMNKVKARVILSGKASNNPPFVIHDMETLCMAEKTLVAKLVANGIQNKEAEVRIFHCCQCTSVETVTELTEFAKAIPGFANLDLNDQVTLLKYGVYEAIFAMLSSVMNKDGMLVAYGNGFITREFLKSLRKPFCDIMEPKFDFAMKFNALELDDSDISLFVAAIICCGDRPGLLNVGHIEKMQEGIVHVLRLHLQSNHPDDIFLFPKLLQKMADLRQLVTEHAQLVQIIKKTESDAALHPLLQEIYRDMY
As to the kind of experiment: Activation of PPARalpha transfected in HEK293 cells at 10 uM after 18 hrs by firefly luciferase reporter gene-based luminescence assay. The class given is cell-based.

Assay [7] concerns the target T3, Polyunsaturated fatty acid 5-lipoxygenase (Homo sapiens, UniProt P09917).
T3 sequence (P09917 whole entry): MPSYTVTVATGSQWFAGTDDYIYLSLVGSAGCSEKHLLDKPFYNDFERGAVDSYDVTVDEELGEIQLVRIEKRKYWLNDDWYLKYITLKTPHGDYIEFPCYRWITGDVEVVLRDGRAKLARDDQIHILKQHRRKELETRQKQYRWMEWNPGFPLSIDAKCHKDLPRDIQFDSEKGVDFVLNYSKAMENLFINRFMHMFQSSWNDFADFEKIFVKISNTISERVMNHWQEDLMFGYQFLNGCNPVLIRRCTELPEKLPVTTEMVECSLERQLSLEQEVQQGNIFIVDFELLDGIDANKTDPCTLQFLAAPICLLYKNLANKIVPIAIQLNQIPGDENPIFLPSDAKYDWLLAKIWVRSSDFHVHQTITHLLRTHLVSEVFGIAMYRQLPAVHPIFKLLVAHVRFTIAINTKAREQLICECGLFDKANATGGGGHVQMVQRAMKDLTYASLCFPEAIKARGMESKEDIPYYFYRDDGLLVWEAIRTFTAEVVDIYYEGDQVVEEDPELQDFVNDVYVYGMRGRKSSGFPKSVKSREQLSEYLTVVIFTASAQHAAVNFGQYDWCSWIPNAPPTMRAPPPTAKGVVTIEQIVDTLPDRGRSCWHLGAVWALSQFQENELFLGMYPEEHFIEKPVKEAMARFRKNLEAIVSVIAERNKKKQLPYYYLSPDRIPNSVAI
Nature of the assay: Inhibition of 5-lipoxygenase in human neutrophils assessed as inhibition of LTB4 production. The gist of the method: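 Stimulated human neutrophilic granulocytes; 5-LO-mediated LTB4 formation measured; samples dissolved in ethanol. IC50 from at least three concentrations, duplicates, at least three independent experiments, by nonlinear regression.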

Activity calls are given as the source filed them. The calls are words filed in the database; no cut-off is given here.

Turning to `C[C@@H]1[C@H](C)[C@@H](c2ccc(O)cc2)O[C@H]1c1ccc(O)cc1`, the “inhibition (INH)” value with Mus musculus [1] is reported as 14%; with Mus musculus [2] it was 52%; with Mus musculus [3], 72%. For the same compound, in the assay with Mus musculus [4], the ID50 was 0.36 umol/cm2. The inhibition result in assay [5] is “inactive”. Besides, the result in assay [6] was inactive. Besides, in assay [7], the IC50 was above 50 µM.

In the case of `C/C=C/c1ccc2c(c1)[C@@H](C)[C@H](c1ccc(O)cc1)O2`, the “inhibition (INH)” value was found to be 25% with Mus musculus [1], 45% with Mus musculus [2] and 81% in the assay with Mus musculus [3]. The inhibition result in assay [5] is “inactive”. Besides, the result in assay [6] was inactive. For the same compound, the IC50 in assay [7] turned out to be 18.4 µM.

On to `C/C=C/c1ccc2c(c1)[C@H](CO)[C@@H](c1ccc(O)cc1)O2`, for which the “inhibition (INH)” value is reported as 17% in the assay on Mus musculus [1], 36% in the assay on Mus musculus [2] and 75% with Mus musculus [3]. Besides, the ID50 in the assay with Mus musculus [4] stood at 0.42 umol/cm2. Moreover, in assay [5], the inhibition entry was “inactive”. In assay [6], the result was inactive. In addition, the IC50 in assay [7] was above 50 µM.

Consider `C/C=C/c1ccc2oc(-c3ccc(O)cc3)c(C)c2c1` [RATANIAPHENOL II], for which the “inhibition (INH)” value is given as 13% with Mus musculus [1], 41% with Mus musculus [2] and 75% in the assay on Mus musculus [3]. For the same compound, the ID50 in the assay on Mus musculus [4] is 0.4 umol/cm2. Besides, the inhibition entry in assay [5] is “inactive”. In addition, the outcome in assay [6] was inactive. Besides, the IC50 in assay [7] was above 50 µM.

On to `C/C=C/c1ccc2oc(-c3ccc(OC)cc3O)cc2c1` [RATANIAPHENOL I], for which the “inhibition (INH)” value was 9% in the assay on Mus musculus [1], 33% in the assay on Mus musculus [2] and 64% in the assay with Mus musculus [3]. For the same compound, in the assay on Mus musculus [4], the ID50 came out at 0.57 umol/cm2. Also, the inhibition entry in assay [5] is “inactive”. Further, in assay [6], the outcome was inactive. Also, in assay [7], the IC50 was above 50 µM.

On to `C[C@@H]1[C@H](C)[C@@H](c2ccc(O)cc2)O[C@@H]1c1ccc(O)cc1`, for which the entries for the “inhibition (INH)” value in the assay with Mus musculus [1], in the assay with Mus musculus [2] and with Mus musculus [3] were 19%, 39% and 67%, respectively. Further, in the assay on Mus musculus [4], the ID50 came to 0.46 umol/cm2. For the same compound, in assay [5], the inhibition result is “inactive”. Besides, the result in assay [6] was inactive. In assay [7], the IC50 is above 50 µM.

For `COc1ccc(-c2cc3cc(CCCO)ccc3o2)c(O)c1`, the entries for the “inhibition (INH)” value in the assay with Mus musculus [1], in the assay on Mus musculus [2] and in the assay on Mus musculus [3] were 25%, 50% and 67%, respectively. Moreover, the ID50 in the assay on Mus musculus [4] is 0.36 umol/cm2. Further, the inhibition result in assay [5] is “inactive”. Also, the outcome in assay [6] was inactive. For the same compound, the IC50 in assay [7] was 27.2 µM.

For the compound `COc1cc(O)ccc1-c1cc2cc(CCCO)ccc2o1`, the “inhibition (INH)” value with Mus musculus [1] is 13%; in the assay with Mus musculus [2], 32%; with Mus musculus [3] it was 75%. Besides, the ID50 with Mus musculus [4] was determined as 0.45 umol/cm2. The inhibition entry in assay [5] is “inactive”. In addition, the outcome in assay [6] was inactive. Besides, the 50% inhibitory concentration (IC50) in assay [7] is 41.4 µM.

Consider `C/C=C/c1ccc2oc(-c3ccc(O)cc3OC)cc2c1` [RATANIAPHENOL III], for which the results for the “inhibition (INH)” value in the assay with Mus musculus [1], in the assay with Mus musculus [2] and with Mus musculus [3] were 12%, 35% and 70%, respectively. Also, the ID50 in the assay with Mus musculus [4] is given as 0.48 umol/cm2. For the same compound, the inhibition entry in assay [5] was “inactive”. In assay [6], the result was inactive. Further, the IC50 in assay [7] was above 50 µM.

`C/C=C/c1ccc2oc(-c3ccc(O)cc3O)cc2c1`: the results for the “inhibition (INH)” value in the assay with Mus musculus [1], with Mus musculus [2] and with Mus musculus [3] were 15%, 29% and 64%, respectively. Also, the ID50 in the assay with Mus musculus [4] is listed as 0.6 umol/cm2. Further, the inhibition result in assay [5] was “inactive”. Besides, the result in assay [6] was inactive. In assay [7], the IC50 was above 50 µM.

Turning to `C/C=C/c1ccc2oc(-c3ccc(O)cc3)cc2c1`, the “inhibition (INH)” value with Mus musculus [1] stood at 14%; with Mus musculus [2], 35%; with Mus musculus [3], 74%. Also, the ID50 in the assay with Mus musculus [4] is given as 0.44 umol/cm2. Moreover, the inhibition entry in assay [5] is “inactive”. For the same compound, the outcome in assay [6] was inactive. Moreover, the IC50 in assay [7] is above 50 µM.

Source of the values: ChEMBL document CHEMBL2146414, “Lignan derivatives from Krameria lappacea roots inhibit acute inflammation in vivo and pro-inflammatory mediators in vitro” (J Nat Prod, 2011).
